Screening data deposited in PubChem BioAssay by several laboratories.
The list is not random: actives were taken first. Their share in the collection is about 1.8%.
Cneo AK release: Cryptococcus neoformans lysis via adenylate kinase release; C. neoformans lysis, adenylate kinase release luminescence, 4 h; normalised: neutral wells 0, clomiphene wells 100; lysis activity, % at 15 µM; actives 0.2% (n = 360,000); AID 651654;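 active means mean lysis activity across replicates of at least 80%, whatever share of replicates individually reach that level; inactive means mean lysis activity below 80%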
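Assay system: Cryptococcus neoformans yeast cells / Dosing: single-point compound dose / Timing: 4 h at 37 °C static, read 1 h later / Measured by: luminescence of released adenylate kinase using an AK detection reagent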
C2C12 statin: protects C2C12 myotubes from simvastatin toxicity | actives 0.78% (n = 330,000) | AID 602340 | ATP luminescence, 48 h; scaled: DMSO 0, geranylgeraniol control 100 | rescue of ATP level, % at 7.49 µM;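 active means mean ATP rescue above about 67%, or every replicate alone reaching that limit, limit read from the data, passing the limit was not always enough; inconclusive means no clear call, values can overlap the other calls; inactive means mean under the limit and some replicate under it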;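 further: myotubes were challenged with 10 µM simvastatin during compound exposure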
Efflux pump inh: inhibitors of Candida antifungal efflux pumps expressed in yeast; actives 0.44% (n = 330,000); AID 485275; S. cerevisiae Candida pump triplex, Nile Red efflux; inhibition, % at 10 µM;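 active means plate passing quality check with inhibition over a set limit, or well fluorescence over plate mean plus 4 SD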;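 further: Nile Red retained in pooled yeast measured as flow cytometry median fluorescence; 0% = buffer negative control and 100% = Enniatin B positive control; higher means more Nile Red kept so more efflux inhibition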
SUMO Mot1 rescue: inhibitors of SUMOylation pathway: yeast Mot1-301 growth rescue; AID 2716; S. cerevisiae Mot1-301 growth rescue, ATP luminescence, 38.5C; percent above DMSO median, 100 means doubled; actives 1% (n = 320,000); growth rescue, % at 18.8 µM;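 active means every valid replicate shows activation above 250% relative to neutral control wells; inactive means the rest, any valid replicate at or below 250%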;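 further: OY570 slx delta 5 strain wells were the positive control but not used for scaling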
* = called active by the depositor.

How did CCCNC(=O)c1ccc(CNc2c(N3CCC(C(=O)OCC)CC3)c(=O)c2=O)cc1 do in these assays?
Cneo AK release: 1; C2C12 statin: 133*; Efflux pump inh: 0; SUMO Mot1 rescue: -6

What do the screens show for `O=C(CSc1nnc(-c2ccccc2)n1Cc1ccccc1)NNC(=O)c1ccccc1O`?
Cneo AK release: 3; Efflux pump inh: 0; SUMO Mot1 rescue: 50

Results for CCOC(=O)N(C)c1ccc(C(O)(C(F)(F)F)C(F)(F)F)cc1 ?
Cneo AK release: 2; C2C12 statin: 71*; Efflux pump inh: 1; SUMO Mot1 rescue: -7

How did O=C(O)CC1SC(=Nc2ccccc2)N(c2ccccc2)C1=O (stereo not given) do in these assays?
Cneo AK release: -4; C2C12 statin: 115*; Efflux pump inh: 0

How did COc1ccc(S(=O)(=O)N(C)C[C@H]2OCCCC[C@H](C)Oc3ccc(NC(=O)NC4CCCCC4)cc3C(=O)N([C@@H](C)CO)C[C@H]2C)cc1 do in these assays?
Cneo AK release: -1

How did O=C(OCCCN1CCOCC1)c1ccc(O)c(O)c1 do in these assays?
Efflux pump inh: 0; SUMO Mot1 rescue: -7

What do the screens show for `Cc1cccc(/C=C(\c2nc3ccccc3[nH]2)S(=O)(=O)c2ccccc2)c1`?
C2C12 statin: 78*

Results for Oc1ccc(-c2sc(Nc3ccccc3)n[n+]2-c2ccc(F)cc2)cc1 ?
Cneo AK release: 8; C2C12 statin: 6; Efflux pump inh: 0; SUMO Mot1 rescue: -9

How did COc1cc(SC)ccc1C(=O)N1CCN(c2ccccc2)CC1 do in these assays?
Efflux pump inh: 0; SUMO Mot1 rescue: 5

What do the screens show for `O=C(CN1CCOCC1)NN=C(c1ccccc1)c1ccccc1`?
Efflux pump inh: 0; SUMO Mot1 rescue: 3

How did CN1C(=O)c2cc(NC(=O)C3CCOCC3)ccc2OC[C@@H]2O[C@@H](CC(=O)NCC3CC3)CC[C@H]21 do in these assays?
Cneo AK release: -3; C2C12 statin: -4

How did O=C(CNC(=O)c1ccc(Br)cc1)N/N=C/c1cccnc1 do in these assays?
Cneo AK release: -1; C2C12 statin: 109*; Efflux pump inh: 0; SUMO Mot1 rescue: 5

What do the screens show for `Cc1noc(C)c1NC(=O)N(C)C[C@H]1OCCCC[C@@H](C)Oc2ccc(NC(=O)NC(C)C)cc2C(=O)N([C@H](C)CO)C[C@H]1C`?
Cneo AK release: 100*

Results for Cc1cc(CC(=O)O)n(C)c1C(=O)c1ccc(Cl)cc1 ?
Cneo AK release: -1; C2C12 statin: 5; Efflux pump inh: 0; SUMO Mot1 rescue: 241

What do the screens show for `C[C@H](NC(=O)C[C@@H]1C[C@@H]2c3cc(NC(=O)Cc4ccncc4)ccc3O[C@@H]2[C@H](CO)O1)c1ccccc1`?
Cneo AK release: -2; C2C12 statin: 0

How did C[C@@H]1CN([C@@H](C)CO)C(=O)c2cccc(NC(=O)Nc3ccccc3)c2O[C@H]1CN(C)C(=O)Nc1ccccc1 do in these assays?
Cneo AK release: -4; C2C12 statin: 29

Results for C[C@H](CO)N1C[C@H](C)[C@H](CN(C)C(=O)Nc2ccc(F)cc2)OCCCC[C@H](C)Oc2ccc(NC(=O)Cc3ccccc3)cc2C1=O ?
Cneo AK release: 2; C2C12 statin: 107*

What do the screens show for `c1ccc(N2CCN(Cc3cn4ccccc4n3)CC2)cc1`?
Efflux pump inh: 0; SUMO Mot1 rescue: 198

What do the screens show for `O=C(C[C@H]1C[C@H]2c3cc(NC(=O)C4CCOCC4)ccc3O[C@H]2[C@@H](CO)O1)NCc1ccc(Cl)cc1`?
Cneo AK release: 15; C2C12 statin: 0

Results for CCC1(C)Nc2ccccc2C(=O)N1O (stereo not given) ?
Cneo AK release: 0; C2C12 statin: 118*; Efflux pump inh: 0; SUMO Mot1 rescue: -10

Results for COc1ccc([C@H]2CC(=O)C=C(c3ccc4cc[nH]c4c3)C2)cc1 ?
Cneo AK release: 1; C2C12 statin: -7; Efflux pump inh: 0; SUMO Mot1 rescue: -17

How did O=P(Cc1nnco1)(c1ccccc1)c1ccccc1 do in these assays?
Cneo AK release: 0; Efflux pump inh: 0; SUMO Mot1 rescue: 340*

What do the screens show for `Cc1ccc(S(=O)(=O)N/N=C2/CC(c3ccccc3)Oc3ccccc32)cc1` (stereo not given)?
Cneo AK release: 0; C2C12 statin: 88*; Efflux pump inh: 0; SUMO Mot1 rescue: 4
